The species entered for assay [1] is Homo sapiens. Nature of the assay: Selectivity ratio of Ke for human delta opioid receptor to Ke for human kappa opioid receptor.
The species named for assay [2] is Homo sapiens. Put plainly: Selectivity ratio of Ke for human mu opioid receptor to Ke for human kappa opioid receptor.
For assay [3], the target named is Kappa-type opioid receptor (Homo sapiens) (UniProt P41145). Put plainly: Antagonist activity at human kappa opioid receptor expressed in CHO cells assessed as inhibition of U69,593-stimulated [35S]GTPgammaS binding at 10 nM relative to control. It is filed as functional, cell-based.
Assay [4] has the same target. Nature of the assay: Antagonist activity at human kappa opioid receptor expressed in CHO cells assessed as inhibition of U69,593-stimulated [35S]GTPgammaS binding. The assay is classed as functional, cell-based. In a few lines: (§1)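 Agonist concentration-response curves (eight concentrations, duplicate) were run with or without a single test-compound concentration. Ke = [L]/(DR−1), where [L] is the test-compound concentration and DR is the ratio of agonist EC50 with versus without compound. At least two test-compound concentrations were used, chosen to shift agonist EC50 rightward at least four-fold while keeping a clear upper asymptote.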

Assay [5] has the same target. Put plainly: Intrinsic activity at human kappa opioid receptor expressed in CHO cells at 10 uM by [35S]GTPgammaS binding assay. The assay is classed as functional, cell-based.
Assay [6] concerns the target Delta-type opioid receptor (Homo sapiens) (UniProt P41143). Put plainly: Intrinsic activity at human delta opioid receptor expressed in CHO cells at 10 uM by [35S]GTPgammaS binding assay. The assay is classed as functional, cell-based.
For assay [7] the target is unchanged. Put plainly: Antagonist activity at human delta opioid receptor expressed in CHO cells assessed as inhibition of DPDPE-stimulated [35S]GTPgammaS binding. It is filed as functional, cell-based. In a few lines:
as §1

Assay [8] addresses Mu-type opioid receptor (Homo sapiens) (UniProt P35372). The following applies: CHO.

10 molecules from ChEMBL document CHEMBL2380235, “Discovery of N-{4-[(3-hydroxyphenyl)-3-methylpiperazin-1-yl]methyl-2-methylpropyl}-4-phenoxybenzamide analogues as selective kappa opioid receptor antagonists” (J Med Chem, 2013) can be followed below.

Structures are written as SMILES. Activity calls are given as the source filed them. No cut-off for these calls is given here.

Sequence of Kappa-type opioid receptor (Homo sapiens) (P41145 whole entry): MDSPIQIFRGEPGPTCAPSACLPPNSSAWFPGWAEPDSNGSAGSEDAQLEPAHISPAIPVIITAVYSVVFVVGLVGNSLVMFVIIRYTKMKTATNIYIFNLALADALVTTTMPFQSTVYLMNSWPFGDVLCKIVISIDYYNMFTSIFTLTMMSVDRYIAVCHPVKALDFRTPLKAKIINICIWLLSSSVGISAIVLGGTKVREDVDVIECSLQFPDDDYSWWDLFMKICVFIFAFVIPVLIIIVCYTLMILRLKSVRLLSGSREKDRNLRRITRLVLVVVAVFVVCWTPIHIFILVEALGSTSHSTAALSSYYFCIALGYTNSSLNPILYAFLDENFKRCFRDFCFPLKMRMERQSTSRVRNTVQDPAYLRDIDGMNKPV
Sequence of Mu-type opioid receptor (Homo sapiens) (P35372 whole entry): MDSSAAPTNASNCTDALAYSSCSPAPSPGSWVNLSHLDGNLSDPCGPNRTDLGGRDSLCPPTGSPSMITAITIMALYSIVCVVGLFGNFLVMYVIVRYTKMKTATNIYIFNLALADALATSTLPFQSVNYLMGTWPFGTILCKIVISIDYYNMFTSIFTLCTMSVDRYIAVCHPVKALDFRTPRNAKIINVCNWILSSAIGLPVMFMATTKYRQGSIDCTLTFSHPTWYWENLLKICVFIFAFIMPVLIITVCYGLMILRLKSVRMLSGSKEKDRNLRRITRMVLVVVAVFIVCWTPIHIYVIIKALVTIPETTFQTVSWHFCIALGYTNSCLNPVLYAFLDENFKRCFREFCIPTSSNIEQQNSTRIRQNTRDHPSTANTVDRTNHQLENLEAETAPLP
Sequence of Delta-type opioid receptor (Homo sapiens) (P41143 whole entry): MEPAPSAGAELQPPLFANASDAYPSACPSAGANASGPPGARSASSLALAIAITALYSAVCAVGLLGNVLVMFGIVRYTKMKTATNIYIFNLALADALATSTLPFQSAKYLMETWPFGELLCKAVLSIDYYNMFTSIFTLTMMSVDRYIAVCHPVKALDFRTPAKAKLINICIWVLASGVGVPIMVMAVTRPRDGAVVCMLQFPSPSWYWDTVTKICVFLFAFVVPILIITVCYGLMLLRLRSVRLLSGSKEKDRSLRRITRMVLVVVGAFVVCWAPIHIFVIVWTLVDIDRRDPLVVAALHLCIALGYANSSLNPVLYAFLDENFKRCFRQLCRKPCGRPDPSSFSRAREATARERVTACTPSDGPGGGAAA

With `CCCCc1ccc(C(=O)N[C@H](CN2CCN(c3cccc(O)c3)[C@@H](C)C2)C(C)C)cc1`, the Ratio Ke in the assay filed under Homo sapiens [1] amounted to 83; in the assay filed under Homo sapiens [2], 7.5. For the same molecule, the inhibition in assay [3] is above 60%. Also, the Ke in assay [4] stood at 2.8 nM. For the same molecule, the result in assay [5] and in assay [6] was inactive.
For the molecule `CC(C)[C@@H](CN1CCN(c2cccc(O)c2)[C@@H](C)C1)NC(=O)c1ccc(-c2ccccc2)cc1`, the Ratio Ke worked out at 137 in the assay filed under Homo sapiens [1] and 4.7 in the assay listed under Homo sapiens [2]. Also, in assay [3], the inhibition was above 60%. The Ke in assay [4] amounted to 1.87 nM. For the same molecule, the outcome in assay [5] and in assay [6] was inactive.
For `Cc1cc(C)cc(Oc2ccc(C(=O)N[C@H](CN3CCN(c4cccc(O)c4)[C@@H](C)C3)C(C)C)cc2)c1`, the Ratio Ke in the assay filed under Homo sapiens [1] worked out at 80; in the assay listed under Homo sapiens [2] it was 26. For the same molecule, the Ke worked out at 0.98 nM in assay [4], 78 nM in assay [7] and 25 nM in assay [8]. The result in assay [5] and in assay [6] was inactive.
As for `CC(C)[C@@H](CN1CCN(c2cccc(O)c2)[C@@H](C)C1)NC(=O)c1ccc(Oc2cccc(O)c2)cc1`, the Ratio Ke in the assay filed under Homo sapiens [1] was found to be 338; in the assay listed under Homo sapiens [2], 37. For the same molecule, the Ke in assay [4] was 1.85 nM; in assay [7] it was 625 nM; in assay [8] it was 69 nM. Also, the outcome in assay [5] and in assay [6] was inactive.
On to `Cc1cccc(Oc2ccc(C(=O)N[C@H](CN3CCN(c4cccc(O)c4)[C@@H](C)C3)C(C)C)cc2C)c1`, for which the Ratio Ke in the assay filed under Homo sapiens [1] worked out at 131; in the assay filed under Homo sapiens [2], 89. In addition, the values for the Ke in assay [4], in assay [7] and in assay [8] were 0.16 nM, 21 nM and 14.4 nM, respectively. For the same molecule, the outcome in assay [5] and in assay [6] was inactive.
Regarding `Cc1ccc(Oc2ccc(C(=O)N[C@H](CN3CCN(c4cccc(O)c4)[C@@H](C)C3)C(C)C)cc2)cc1`, the Ratio Ke in the assay filed under Homo sapiens [1] was found to be 272; in the assay listed under Homo sapiens [2], 29. Further, the Ke in assay [4] turned out to be 0.69 nM; in assay [7], 188 nM; in assay [8], 20 nM. Besides, the result in assay [5] and in assay [6] was inactive.
As for `CC(C)[C@@H](CN1CCN(c2cccc(O)c2)[C@@H](C)C1)NC(=O)c1ccc(Oc2cccc(Cl)c2)cc1`, the results for the Ratio Ke in the assay filed under Homo sapiens [1] and in the assay listed under Homo sapiens [2] were 20 and 43, respectively. The Ke was 0.42 nM in assay [4], 8.3 nM in assay [7] and 18 nM in assay [8]. The result in assay [5] and in assay [6] was inactive.
Turning to `Cc1cccc(Oc2ccc(C(=O)N[C@H](CN3CCN(c4cccc(O)c4)[C@@H](C)C3)C(C)C)cc2)c1O`, the Ratio Ke in the assay listed under Homo sapiens [1] is 272; in the assay filed under Homo sapiens [2] it was 70. Further, the figures for the Ke in assay [4], in assay [7] and in assay [8] were 0.34 nM, 93 nM and 23.8 nM, respectively. For the same molecule, the result in assay [5] and in assay [6] was inactive.
Turning to `CC(C)[C@@H](CN1CCN(c2cccc(O)c2)[C@@H](C)C1)NC(=O)c1ccc(Oc2ccccc2)cc1`, the Ratio Ke in the assay filed under Homo sapiens [1] was found to be 671; in the assay listed under Homo sapiens [2], 60. Further, the inhibition in assay [3] was above 60%. The Ke in assay [4] came to 0.85 nM; in assay [7], 570 nM; in assay [8], 51 nM. Besides, the result in assay [5] and in assay [6] was inactive.
In the case of `CC(C)[C@@H](CN1CCN(c2cccc(O)c2)[C@@H](C)C1)NC(=O)c1ccc(Oc2ccc(O)cc2)cc1`, the Ratio Ke in the assay filed under Homo sapiens [1] worked out at 197; in the assay listed under Homo sapiens [2], 8. Besides, the Ke in assay [4] is 8.6 nM; in assay [7], 1700 nM; in assay [8], 71 nM. The outcome in assay [5] and in assay [6] was inactive.
